From ChEMBL document CHEMBL1141516, “2-Aminotetralones: novel inhibitors of MurA and MurZ” (Bioorg Med Chem Lett, 2008)
≈ marks a conversion by molar mass, not a printed value. Calls of active or inactive are those of the source. No cut-off for these calls is given here.

What was measured:
[1] = Antibacterial activity against Escherichia coli JM109; type: functional
[2] = Inhibition of Escherichia coli MurA
Method in brief: (§1)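 Poly(His)-tagged MurA from E. coli BL21 Star (DE3) (0.1 mM IPTG, 18 °C, 24 h), purified by Co2+ affinity and gel filtration. At 25 °C, a 2-fold inhibitor series went to 33.3 µg/mL enzyme preincubated 10 min in 50 mM Tris-HCl pH 7.8 with UDP-GlcNAc. PEP started a 30 min reaction. Phosphate was read by malachite green-molybdate at A660 against standards. Means of four experiments ± SD.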

[3] = Inhibition of MDH
[4] = Inhibition of chymotrypsin
[5] = Inhibition of Staphylococcus aureus MurA; method in brief: as §1
[6] = Antibacterial activity against Staphylococcus aureus SH1000; type: functional
[7] = Inhibition of Staphylococcus aureus MurZ
Method in brief: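 Poly(His)-tagged MurZ was expressed in E. coli BL21 Star (DE3) by autoinduction and purified by Co2+ affinity and gel filtration. At 25 °C, a 2-fold inhibitor series was added to enzyme preincubated 10 min in 50 mM Tris-HCl pH 7.8 with UDP-GlcNAc. PEP started a 30 min reaction. Released phosphate was read by malachite green-molybdate at A660 against phosphate standards. Means of three experiments ± SD.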

[8] = system: UDP-N-acetylglucosamine 1-carboxyvinyltransferase (Escherichia coli K-12), P0A749 [C115D]; assay: Inhibition of Escherichia coli MurA C115D mutant
Chain of UDP-N-acetylglucosamine 1-carboxyvinyltransferase (Escherichia coli K-12), P0A749 [C115D] (P0A749 whole entry C115D): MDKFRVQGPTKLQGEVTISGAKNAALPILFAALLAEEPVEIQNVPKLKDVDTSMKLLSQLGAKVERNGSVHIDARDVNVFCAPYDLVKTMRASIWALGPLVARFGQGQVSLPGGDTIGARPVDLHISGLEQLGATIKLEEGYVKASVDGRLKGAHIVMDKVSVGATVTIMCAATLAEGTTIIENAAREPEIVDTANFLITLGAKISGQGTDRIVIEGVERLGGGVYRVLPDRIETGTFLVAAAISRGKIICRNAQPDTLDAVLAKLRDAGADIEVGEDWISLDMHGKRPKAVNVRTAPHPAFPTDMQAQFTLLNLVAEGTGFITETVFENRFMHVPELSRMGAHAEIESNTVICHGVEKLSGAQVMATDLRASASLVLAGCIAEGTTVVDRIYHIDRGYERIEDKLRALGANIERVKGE
Method in brief: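 Purified E. coli MurA C115D mutant protein was tested with inhibitor at up to 120 µM.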

**Q.** What does the source list for `COc1cc2c(cc1OC)C(=O)C(N1CCN(Cc3ccccc3)CC1)CC2` (stereo not given)?
**A.** MIC [1]: > 256 µg/mL; IC50 [2]: 22.6 µM; Activity [3]: inactive; Activity [4]: inactive; IC50 [5]: 29 µM; MIC [6]: 64 µg/mL (≈ 168 µM); IC50 [7]: 28.9 µM

**Q.** For `O=C1c2ccccc2CCC1C1CCCCC1` (stereo not given), which MIC [1] is on record?
**A.** The MIC was greater than 256 µg/mL.

**Q.** And the IC50 [2]?
**A.** Its IC50 is greater than 120 µM.

**Q.** What about the IC50 [5] of the same compound?
**A.** Its IC50 is greater than 120 µM.

**Q.** And the MIC [6]?
**A.** Its MIC is greater than 256 µg/mL.

**Q.** What about the IC50 [7] of the same compound?
**A.** Its IC50 is greater than 120 µM.

**Q.** What does the source list for `Cl.Cl.OCCN1CCN(C2CCc3ccccc3C2)CC1` (stereo not given)?
**A.** MIC [1]: > 256 µg/mL; IC50 [2]: > 120 µM; IC50 [5]: > 120 µM; MIC [6]: > 256 µg/mL; IC50 [7]: > 120 µM

**Q.** What does the source list for `C[C@@H]1O[C@@H]1P(=O)(O)O` [FOSFOMYCIN]?
**A.** MIC [1]: 8 µg/mL (≈ 57.9 µM); IC50 [2]: 0.46 µM; IC50 [5]: 1.36 µM; MIC [6]: 16 µg/mL (≈ 116 µM); IC50 [7]: 1.37 µM

**Q.** Which results are given for `Cl.Cl.OCCN1CCN([C@@H]2CCc3ccccc3[C@H]2O)CC1`?
**A.** MIC [1]: > 256 µg/mL; IC50 [2]: > 120 µM; IC50 [5]: > 120 µM; MIC [6]: > 256 µg/mL; IC50 [7]: > 120 µM

**Q.** What does the source list for `CN1CCN(C2CCc3ccccc3C2=O)CC1.Cl.Cl` (stereo not given)?
**A.** MIC [1]: 128 µg/mL; IC50 [2]: 8.53 µM; Activity [3]: inactive; Activity [4]: inactive; Activity [8]: inactive; IC50 [5]: 12 µM; MIC [6]: 64 µg/mL; IC50 [7]: 22.9 µM

**Q.** With `Cl.Cl.O=C1c2ccccc2CCC1N1CCN(CCO)CC1` (stereo not given) as the compound, how does the MIC [1] read?
**A.** The MIC was 128 µg/mL.

**Q.** And the IC50 [2]?
**A.** Its IC50 is 22.5 µM.

**Q.** What about the Activity [3] of the same compound?
**A.** Its Activity is “inactive”.

**Q.** What about the Activity [4] of the same compound?
**A.** The Activity was “inactive”.

**Q.** And the IC50 [5]?
**A.** Its IC50 is 12.5 µM.

**Q.** What about the MIC [6] of the same compound?
**A.** Its MIC is 8 µg/mL.

**Q.** And the IC50 [7]?
**A.** Its IC50 is 16.1 µM.

**Q.** What does the source list for `COc1cc2c(cc1OC)C(=O)C(N1CCN(CCO)CC1)CC2.Cl.Cl` (stereo not given)?
**A.** MIC [1]: 256 µg/mL; IC50 [2]: 3.13 µM; Activity [3]: inactive; Activity [4]: inactive; Activity [8]: inactive; IC50 [5]: 17.4 µM; MIC [6]: 128 µg/mL; IC50 [7]: 18.8 µM
